Measurements taken from ChEMBL document CHEMBL1126583, “Potent quinoxaline-spaced phosphono alpha-amino acids of the AP-6 type as competitive NMDA antagonists: synthesis and biological evaluation” (J Med Chem, 1993).

How the values were obtained:
Glutamate NMDA receptor [1] = experiment: Tested for binding affinity against NMDA receptor, from rat synaptic membrane, using [3H]-CPP as the radioligand.
How it was run: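 Rat whole-brain crude synaptic membranes, Triton X-100 treated and frozen at -70 °C; 0.2–0.5 mg protein incubated 15 min at 23 °C with 8 nM [3H]CPP in 50 mM Tris HCl pH 7.6. Nonspecific binding defined with 1.0 mM NMDA. Bound ligand separated by centrifugation and counted by scintillation. Triplicates, 5–10 concentrations; IC50 with 95% confidence limits.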

Glutamate NMDA receptor [2] = experiment: Tested for binding affinity against NMDA receptor, from rat synaptic membrane, using [3H]TCP as the radioligand.
How it was run: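 Stimulated binding assay on rat whole-brain synaptic membranes in 5.0 mM Tris HCl pH 7.4. […] 100 μM MK-801 defines nonspecific binding. Filtration through PEI-soaked glass-fiber filters, then scintillation counting. Triplicates, 5–10 concentrations; IC50 with 95% confidence limits.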

Glutamate NMDA receptor [3] = experiment: Tested for binding affinity against NMDA receptor, from rat synaptic membrane, using [3H]glycine as the radioligand.
How it was run: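 Rat whole-brain synaptic membranes washed and resuspended in 50 mM Tris citrate. Separation by centrifugation, then scintillation counting.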

Question: With `NC(Cc1nc2cc(Cl)ccc2nc1CP(=O)(O)O)C(=O)O` (configuration not stated) as the compound, how does the IC50 (Glutamate NMDA receptor [1]) read?
Answer: Its IC50 is 0.024 µM.

Question: What about the IC50 (Glutamate NMDA receptor [2]) of the same compound?
Answer: Its IC50 is 8.6 µM.

Question: What about the IC50 (Glutamate NMDA receptor [3]) of the same compound?
Answer: Its IC50 is greater than 100 µM.

Question: Which IC50 (Glutamate NMDA receptor [1]) does the source give for `COc1cc2nc(CC(N)C(=O)O)c(CP(=O)(O)O)nc2cc1OC` (configuration not stated) here?
Answer: Its IC50 is 0.832 µM.

Question: `NC(Cc1nc2ccccc2nc1/C=C/P(=O)(O)O)C(=O)O` (configuration not stated) was tested. Which IC50 (Glutamate NMDA receptor [1]) did it give?
Answer: The IC50 was greater than 1 µM.

Question: `NC(Cc1nc2cc(Cl)c(Cl)cc2nc1CP(=O)(O)O)C(=O)O` (configuration not stated) was tested. Which IC50 (Glutamate NMDA receptor [1]) did it give?
Answer: Its IC50 is 0.0034 µM.

Question: And the IC50 (Glutamate NMDA receptor [2])?
Answer: The IC50 was 11.7 µM.

Question: And the IC50 (Glutamate NMDA receptor [3])?
Answer: The IC50 was 0.61 µM.

Question: `CCOC(=O)C(N)Cc1nc2ccccc2nc1CP(=O)(O)O` (configuration not stated) was tested. Which IC50 (Glutamate NMDA receptor [1]) did it give?
Answer: Its IC50 is greater than 1 µM.

Question: Which IC50 (Glutamate NMDA receptor [1]) does the source give for `NC(Cc1nc2c(Cl)ccc(Cl)c2nc1CP(=O)(O)O)C(=O)O` (configuration not stated) here?
Answer: The IC50 was 0.245 µM.

Question: Which IC50 (Glutamate NMDA receptor [1]) does the source give for `NC(Cc1nc2ccccc2nc1CP(=O)(O)O)C(=O)O` (single isomer, unassigned; (+)) here?
Answer: The IC50 was greater than 1 µM.

Question: What does the source list for `O=C(O)[C@@H]1C[C@H](CP(=O)(O)O)CCN1` [SELFOTEL]?
Answer: IC50 (Glutamate NMDA receptor [1]): 0.028 µM; IC50 (Glutamate NMDA receptor [2]): 22.4 µM; IC50 (Glutamate NMDA receptor [3]): > 100 µM

Question: `NC(Cc1nc2ccccc2nc1CCP(=O)(O)O)C(=O)O` (configuration not stated) was tested. Which IC50 (Glutamate NMDA receptor [1]) did it give?
Answer: Its IC50 is greater than 1 µM.

Question: `NC(Cc1cc2nccnc2cc1CP(=O)(O)O)C(=O)O` (configuration not stated) was tested. Which IC50 (Glutamate NMDA receptor [1]) did it give?
Answer: Its IC50 is greater than 1 µM.

Question: How did the IC50 (Glutamate NMDA receptor [1]) turn out when `NC(Cc1nc2cc(F)c(F)cc2nc1CP(=O)(O)O)C(=O)O` (configuration not stated) was run?
Answer: The IC50 was 0.166 µM.

Question: Which IC50 (Glutamate NMDA receptor [1]) does the source give for `O=C(O)C1CN(CCCP(=O)(O)O)CCN1` (configuration not stated) here?
Answer: Its IC50 is 0.113 µM.

Question: And the IC50 (Glutamate NMDA receptor [3])?
Answer: Its IC50 is greater than 100 µM.

Question: How did the IC50 (Glutamate NMDA receptor [1]) turn out when `NC(Cc1nc2ccc(Cl)cc2nc1CP(=O)(O)O)C(=O)O` (configuration not stated) was run?
Answer: The IC50 was 0.038 µM.

Question: And the IC50 (Glutamate NMDA receptor [2])?
Answer: Its IC50 is 13.9 µM.

Question: And the IC50 (Glutamate NMDA receptor [3])?
Answer: Its IC50 is 1.8 µM.

Question: For `NC(CCCCCP(=O)(O)O)C(=O)O` (configuration not stated) [AP-7], which IC50 (Glutamate NMDA receptor [2]) is on record?
Answer: Its IC50 is 302 µM.

Question: Which IC50 (Glutamate NMDA receptor [1]) does the source give for `NC(Cc1nc2ccccc2nc1CP(=O)(O)O)C(=O)O` (stereo in doubt; 7) here?
Answer: The IC50 was 0.119 µM.

Question: And the IC50 (Glutamate NMDA receptor [2])?
Answer: The IC50 was 28 µM.

Question: What about the IC50 (Glutamate NMDA receptor [3]) of the same compound?
Answer: The IC50 was 4.7 µM.

Question: Which IC50 (Glutamate NMDA receptor [1]) does the source give for `NC(Cc1nc2ccccc2nc1CP(=O)(O)O)C(=O)O` (stereo in doubt; 9) here?
Answer: Its IC50 is 0.0293 µM.

Question: What about the IC50 (Glutamate NMDA receptor [2]) of the same compound?
Answer: Its IC50 is 21 µM.

Question: Which results are given for `Cc1cc2nc(CC(N)C(=O)O)c(CP(=O)(O)O)nc2cc1C` (configuration not stated)?
Answer: IC50 (Glutamate NMDA receptor [1]): 0.0223 µM; IC50 (Glutamate NMDA receptor [2]): 16.4 µM

Question: What does the source list for `NC(Cc1nc2cc3ccccc3cc2nc1CP(=O)(O)O)C(=O)O` (configuration not stated)?
Answer: IC50 (Glutamate NMDA receptor [1]): 0.0065 µM; IC50 (Glutamate NMDA receptor [2]): 5.6 µM
